This note sets out measurements from ChEMBL document CHEMBL4831496, “Noncovalent EGFR T790M/L858R inhibitors based on diphenylpyrimidine scaffold: Design, synthesis, and bioactivity evaluation for the treatment of NSCLC” (Eur J Med Chem, 2021).

One data set relates to A549. The data set is described as follows: Antiproliferative activity against human A549 cells harboring KRAS G12S mutant assessed as reduction in cell viability incubated for 72 hrs by CCK8 assay. It counts as functional, cell-based. The following applies: A549, 72 h. An outline of the steps: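 Cells kept as monolayers at 37 °C, 5% CO2, seeded 3000-4000/well for 12 h, then exposed to compounds for 72 h. CCK-8 added for 1-2 h at 37 °C, absorbance read at 450 nm. Each dose run in triplicate, experiment repeated at least three times. IC50 taken from dose-response curves.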

In data set [1] the test system is NCI-H1975. The data set is described as follows: Induction of cell cycle arrest in human NCI-H1975 cells assessed as accumulation of cells at S phase at 0.125 uM incubated for 48 hrs by propidium iodide staining based flow cytometry analysis (reference value: 11.72%). It counts as functional.
The test system of data set [2] is NCI-H1975. The data set is described as follows: Induction of apoptosis in human NCI-H1975 cells assessed as late apoptotic cells at 0.125 uM incubated for 48 hrs by AnnexinV/FITC and propidium iodide staining based flow cytometry analysis (reference value: 0.73%). It counts as functional.
A short description of data set [3]: AUC (0 to t) in Sprague-Dawley rat at 25 mg/kg, iv measured for 24 hrs by LC-MS/MS analysis. Conditions: in vivo. It counts as ADME, organism-based. On the set-up: dose 25 mg/kg, time 24 hrs. Summed up:
(§1)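 Male Sprague-Dawley rats (200 ± 20 g), acclimatised 1 week at 25 ± 2 °C, 50-60% RH; six rats given 25 mg/kg by tail vein. Retro-orbital blood into heparin at 10, 20, 40 min and 1, 2, 3, 4, 6, 8, 12, 24 h. Plasma ethyl acetate-extracted and quantified by LC-MS/MS, transition m/z 485.3/452.3.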

For data set [4], the system named is NCI-H1975. The data set is described as follows: Induction of apoptosis in human NCI-H1975 cells assessed as viable cells at 0.5 uM incubated for 48 hrs by AnnexinV/FITC and propidium iodide staining based flow cytometry analysis (reference value: 94.9%). It counts as functional. The following applies: read-out: Activity.
Data set [5] is described as follows: MRT (0 to infinity) in Sprague-Dawley rat at 25 mg/kg, iv by LC-MS/MS analysis. It counts as ADME, organism-based. The following applies: in vivo. An outline of the steps:
as §1

Data set [6] can be described thus: Clearance in Sprague-Dawley rat at 25 mg/kg, iv measured for 24 hrs by LC-MS/MS analysis. The following applies: in vivo. It counts as ADME, organism-based. An outline of the steps: as §1
Data set [7] deals with NCI-H1975. The data set is described as follows: Induction of morphological changes in human NCI-H1975 cells assessed as chromatin shrinkage and gathering to nuclear membrane at 0.5 to 2 uM incubated for 48 hrs by DAPI staining based fluorescence microscopic analysis. Conditions: dose 0.5-2 µM. It counts as functional, cell-based. An outline of the steps: (§2)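 H1975 cells seeded at about 2 × 10⁵/well for 12 h, then treated. Cells fixed in 10% formaldehyde for 10 min, stained with DAPI for 10 min at room temperature and examined by fluorescence microscopy. Cell shape was also viewed under natural light.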

For data set [8], the target named is Epidermal growth factor receptor (Homo sapiens, UniProt P00533, L858R/T790M). The data set is described as follows: Inhibition of EGFR L858R/T790M double mutant (unknown origin) measured after 60 mins by ADP-Glo kinase based luminescence assay.
Data set [9] has as its system NCI-H1975. The data set is described as follows: Induction of apoptosis in human NCI-H1975 cells assessed as necrotic cells at 0.5 uM incubated for 48 hrs by AnnexinV/FITC and propidium iodide staining based flow cytometry analysis (reference value: 2.99%). It counts as functional.
Data set [10] has as its system NCI-H1975. Briefly: Induction of apoptosis in human NCI-H1975 cells assessed as early apoptotic cells at 0.125 uM incubated for 48 hrs by AnnexinV/FITC and propidium iodide staining based flow cytometry analysis (reference value: 1.39%). It counts as functional.
Data set [11] relates to NCI-H1975. Briefly: Induction of cell cycle arrest in human NCI-H1975 cells assessed as accumulation of cells at G0/G1 phase at 0.125 uM incubated for 48 hrs by propidium iodide staining based flow cytometry analysis (reference value: 58.05%). It counts as functional.
For data set [12], the system named is NCI-H1975. The data set is described as follows: Induction of apoptosis in human NCI-H1975 cells assessed as early apoptotic cells at 2 uM incubated for 48 hrs by AnnexinV/FITC and propidium iodide staining based flow cytometry analysis (reference value: 1.39%). It counts as functional.
The subject of data set [13] is NCI-H1975. Briefly: Induction of morphological changes in human NCI-H1975 cells assessed as nuclear fragmentation at 0.5 to 2 uM incubated for 48 hrs under natural light by DAPI staining based fluorescence microscopic analysis. It counts as functional, cell-based. Conditions: dose 0.5-2 µM. Summed up: as §2

pIC50: −log10 of the molar value. The source made the active and inactive calls. The rule behind the calls is not given here.

Epidermal growth factor receptor, sequence (P00533 25-1210 T790M/L858R limits assumed): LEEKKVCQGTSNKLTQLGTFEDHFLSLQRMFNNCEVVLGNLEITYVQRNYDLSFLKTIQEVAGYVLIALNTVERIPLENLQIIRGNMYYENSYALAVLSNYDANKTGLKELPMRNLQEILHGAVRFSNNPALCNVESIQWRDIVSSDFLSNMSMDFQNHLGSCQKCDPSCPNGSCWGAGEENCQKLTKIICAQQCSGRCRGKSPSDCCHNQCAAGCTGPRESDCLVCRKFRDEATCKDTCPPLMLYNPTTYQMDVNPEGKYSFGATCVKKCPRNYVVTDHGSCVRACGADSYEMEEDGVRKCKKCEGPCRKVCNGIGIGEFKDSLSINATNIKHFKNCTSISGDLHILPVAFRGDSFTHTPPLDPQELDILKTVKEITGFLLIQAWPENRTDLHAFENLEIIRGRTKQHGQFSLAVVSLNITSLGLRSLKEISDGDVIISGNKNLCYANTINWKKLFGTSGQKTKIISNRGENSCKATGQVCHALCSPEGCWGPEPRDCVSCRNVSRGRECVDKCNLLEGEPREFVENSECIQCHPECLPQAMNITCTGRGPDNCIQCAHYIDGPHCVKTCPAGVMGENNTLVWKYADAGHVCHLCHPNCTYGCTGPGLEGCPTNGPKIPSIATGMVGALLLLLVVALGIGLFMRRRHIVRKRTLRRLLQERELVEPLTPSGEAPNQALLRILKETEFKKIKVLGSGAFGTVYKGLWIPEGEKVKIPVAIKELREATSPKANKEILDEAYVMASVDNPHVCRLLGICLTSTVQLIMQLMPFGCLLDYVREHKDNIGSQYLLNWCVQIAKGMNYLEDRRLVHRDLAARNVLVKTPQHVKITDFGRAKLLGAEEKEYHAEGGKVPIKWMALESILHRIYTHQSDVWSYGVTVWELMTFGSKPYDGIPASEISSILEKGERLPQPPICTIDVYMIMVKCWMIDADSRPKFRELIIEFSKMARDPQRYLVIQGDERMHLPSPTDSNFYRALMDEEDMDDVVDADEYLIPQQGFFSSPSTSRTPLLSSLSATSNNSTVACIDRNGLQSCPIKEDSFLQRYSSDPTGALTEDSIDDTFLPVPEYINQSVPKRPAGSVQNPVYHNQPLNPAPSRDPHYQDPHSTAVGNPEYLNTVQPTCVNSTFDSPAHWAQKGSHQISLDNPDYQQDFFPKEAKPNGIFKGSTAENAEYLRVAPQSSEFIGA

On to `O=C(NO)c1ccccc1Nc1nc(Nc2ccc(OCCN3CCOCC3)cc2)ncc1Cl`, for which the pIC50 in the data set on A549 is 7.01; in [8], 8.96. Besides, the Activity in the data set with NCI-H1975 [1] came out at 15.08%; with NCI-H1975 [2], 0.31%; with NCI-H1975 [9], 0.07%; in the data set with NCI-H1975 [10] it was 4%; in the data set on NCI-H1975 [11] it was 20.25%; in the data set with NCI-H1975 [12], 90.55%. Besides, in [3], the AUC(0-t) at 24 h came to 37600 ng·h/mL. Further, the viability at 0.5 µM in the data set with NCI-H1975 [4] stood at 83.8%. In data set [5], the MRT inf is 13.1 h. In data set [6], the clearance was 9.23 mL/min/kg. The outcome in the data set with NCI-H1975 [7] and in the data set with NCI-H1975 [13] was Active.
